Series [1] has as its system Blood. Kind of series: Biodistribution in blood of NMRI mouse at 185 KBq, iv after 4 hrs. The following applies: in vivo. In kind it is ADME, organism-based.
In series [2] the test system is Urinary bladder. Kind of series: Biodistribution in bladder of NMRI mouse at 185 KBq, iv after 4 hrs. Type of series: ADME, organism-based. The conditions noted are these: in vivo.
Series [3] relates to Kidney. Kind of series: Biodistribution in kidney of NMRI mouse at 185 KBq, iv after 4 hrs. Type of series: ADME, organism-based. The conditions noted are these: in vivo.
For series [4], the system named is Urinary bladder. Kind of series: Biodistribution in bladder of NMRI mouse at 185 KBq, iv after 30 mins. The conditions noted are these: in vivo, 0.5 h. Type of series: ADME, organism-based.
For series [5], the system named is Liver. Kind of series: Biodistribution in liver of NMRI mouse at 185 KBq, iv after 30 mins. Type of series: ADME, organism-based. The following applies: in vivo, 0.5 h.
For series [6], the system named is Brain. Briefly: Biodistribution in brain of NMRI mouse at 185 KBq, iv after 4 hrs. In kind it is ADME, organism-based. The following applies: in vivo.
Series [7] in a line: Biodistribution in intestine + faeces of NMRI mouse at 185 KBq, iv after 24 hrs. Type of series: ADME, organism-based. The following applies: in vivo.
In series [8] the test system is Blood. Kind of series: Biodistribution in blood of NMRI mouse at 185 KBq, iv after 24 hrs. In kind it is ADME, organism-based. The following applies: in vivo.
The nature of series [9]: Partition coefficient, log P of the compound. Type of series: physicochemical. The following applies: octanol/water. The essentials:
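Octanol/buffer partitioning against 0.025 M phosphate buffer, pH 7.4; log P reported as mean ± deviation of n = 6 determinations.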

The nature of series [10]: Biodistribution in intestine + faeces of NMRI mouse at 185 KBq, iv after 30 mins. In kind it is ADME, organism-based. The following applies: in vivo, 0.5 h.
The nature of series [11]: Biodistribution in spleen + pancreas of NMRI mouse at 185 KBq, iv after 30 mins. In kind it is ADME, organism-based. The conditions noted are these: in vivo, 0.5 h.
A short description of series [12]: Biodistribution in carcass of NMRI mouse at 185 KBq, iv after 4 hrs. Type of series: ADME, organism-based. The following applies: in vivo.
Series [13] concerns Kidney. Kind of series: Biodistribution in kidney of NMRI mouse at 185 KBq, iv after 30 mins. In kind it is ADME, organism-based. The conditions noted are these: in vivo, 0.5 h.
In series [14] the test system is Liver. Kind of series: Biodistribution in liver of NMRI mouse at 185 KBq, iv after 24 hrs. Type of series: ADME, organism-based. The following applies: in vivo.
The test system of series [15] is Liver. Kind of series: Biodistribution in liver of NMRI muse at 185 KBq, iv after 4 hrs. In kind it is ADME, organism-based. The conditions noted are these: mouse, in vivo.
Series [16] has as its system Blood. Briefly: Biodistribution in blood of NMRI mouse at 185 KBq, iv after 30 mins. In kind it is ADME, organism-based. The conditions noted are these: in vivo, 0.5 h.
Series [17] concerns Kidney. Briefly: Biodistribution in kidney of NMRI mouse at 185 KBq, iv after 24 hrs. The following applies: in vivo. In kind it is ADME, organism-based.
Series [18] in a line: Biodistribution in intestine + faeces of NMRI mouse at 185 KBq, iv after 4 hrs. Type of series: ADME, organism-based. The following applies: in vivo.
In series [19] the test system is Urinary bladder. Kind of series: Biodistribution in bladder of NMRI mouse at 185 KBq, iv after 24 hrs. The following applies: in vivo. Type of series: ADME, organism-based.
Another series relates to Lung. Briefly: Biodistribution in lung of NMRI mouse at 185 KBq, iv after 24 hrs. The following applies: in vivo. Type of series: ADME, organism-based.
The nature of series [20]: Biodistribution in spleen + pancreas of NMRI mouse at 185 KBq, iv after 24 hrs. In kind it is ADME, organism-based. The following applies: in vivo.
Series [21] in a line: Biodistribution in carcass of NMRI mouse at 185 KBq, iv after 24 hrs. Type of series: ADME, organism-based. The conditions noted are these: in vivo.
Series [22] is described as follows: Biodistribution in carcass of NMRI mouse at 185 KBq, iv after 30 mins. In kind it is ADME, organism-based. The conditions noted are these: in vivo, 0.5 h.
The subject of series [23] is Brain. Kind of series: Biodistribution in brain of NMRI mouse at 185 KBq, iv after 24 hrs. In kind it is ADME, organism-based. The conditions noted are these: in vivo.
The test system of series [24] is Brain. Kind of series: Biodistribution in brain of NMRI mouse at 185 KBq, iv after 30 mins. In kind it is ADME, organism-based. The following applies: in vivo, 0.5 h.

The structures appear in SMILES notation. Values joined by “and” are separate entries in the source; they are usually repeats but may differ in a detail not shown here. Identical values can stand only once.

By logP is commonly meant the decadic logarithm of the partition coefficient of the neutral form, usually between octanol and water. The low end stands for lower lipophilicity, the high end for higher lipophilicity. Turning to `Cc1cc(O)c2c(=O)c3c(O)cc(O)c4c5c(O)c([123I])c(O)c6c(=O)c7c(O)cc(C(=O)O)c8c1c2c(c34)c(c78)c65`, the Drug uptake in the series on Blood [1] was 1.6 %ID and 0.6 % ID/g; in the series with Urinary bladder [2], 7.1 %ID; in the series with Kidney [3], 2.6 %ID and 4.8 % ID/g; in the series on Urinary bladder [4], 0.3 %ID; in the series with Liver [5] it was 64.4 %ID and 33.7 % ID/g; in the series on Brain [6], 0 %ID. For the same molecule, the Drug uptake in [7] is 69.4 %ID; in the series with Blood [8], 0.1 %ID; in [10] it was 13.2 %ID; in series [11], 1.3 %ID and 3.9 % ID/g; in series [12] it was 10.3 %ID; in the series with Kidney [13], 2.9 %ID and 4.4 % ID/g. Further, the Drug uptake in the series on Liver [14] was 4.7 %ID and 2.7 % ID/g; with Liver [15] it was 22.4 %ID and 13.2 % ID/g; with Blood [16] it was 3.3 %ID and 1.3 % ID/g; in the series on Kidney [17] it was 1 %ID and 1.9 % ID/g; in series [18], 50.5 %ID; in the series with Urinary bladder [19] it was 21.1 %ID. The Drug uptake is 0.1 %ID and 0.2 % ID/g in the series on Lung; 0.2 %ID and 0.5 % ID/g in [20]; 2.8 %ID in series [21]; 13.2 %ID in [22]; 0 %ID with Brain [23]; 0 %ID in the series with Brain [24]. In addition, the logP in series [9] was found to be 1.47.

The molecule `Cc1cc(O)c2c(=O)c3c(O)cc(O)c4c5c(O)c([123I])c(O)c6c(=O)c7c(O)cc(C)c8c1c2c(c34)c(c78)c65` came in with a Drug uptake in the series with Blood [1] of 28.2 % ID/g.

These data come from ChEMBL document CHEMBL1145371, “Synthesis and preliminary evaluation of mono-[123I]iodohypericin monocarboxylic acid as a necrosis avid imaging agent” (Bioorg Med Chem Lett, 2007).
